Data on four compounds can be found in ChEMBL document CHEMBL1159071, “Discovery of 4-(5-methyloxazolo[4,5-b]pyridin-2-yl)-1,4-diazabicyclo[3.2.2]nonane (CP-810,123), a novel alpha 7 nicotinic acetylcholine receptor agonist for the treatment of cognitive disorders in schizophrenia: synthesis, SAR development, and in vivo efficacy in cognition models” (J Med Chem, 2010).

The structures appear in SMILES notation.

Broadly, the EC50 is the concentration needed to bring the measured effect to its halfway point. As a reminder, the Ki is a dissociation constant, usually derived from enzyme kinetics or from competition with a known ligand. A low value points to a stronger hold on the target. In general, IC50 refers to the concentration at which inhibition is half-maximal.

Data set [1] can be described thus: Agonist activity at human alpha7 nAChR/mouse 5HT3 chimeric receptor expressed in SH-EP1 cells assessed as increase in intracellular calcium level relative to 100 uM nicotine. The format is functional. The procedure, abridged:
(§1)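 α7-5HT3 chimera stably in SH-EP1 cells grown to confluence; loaded with Calcium Green 1 AM (2 μM final) 60 min at 37 °C. Compound added directly; calcium rise read by FLIPR (excitation 488 nm, emission >525 nm).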

Data set [2] in a line: Agonist activity at human alpha7 nAChR/mouse 5HT3 chimeric receptor expressed in SH-EP1 cells assessed as increase in intracellular calcium level. The format is functional, cell-based. The procedure, abridged: as §1
(A change in cytosolic calcium serves as a functional read-out for many receptors and channels.)

Data set [3] addresses T1, 5-hydroxytryptamine receptor 3A (Mus musculus, UniProt P23979).
T1 sequence (P23979 whole entry): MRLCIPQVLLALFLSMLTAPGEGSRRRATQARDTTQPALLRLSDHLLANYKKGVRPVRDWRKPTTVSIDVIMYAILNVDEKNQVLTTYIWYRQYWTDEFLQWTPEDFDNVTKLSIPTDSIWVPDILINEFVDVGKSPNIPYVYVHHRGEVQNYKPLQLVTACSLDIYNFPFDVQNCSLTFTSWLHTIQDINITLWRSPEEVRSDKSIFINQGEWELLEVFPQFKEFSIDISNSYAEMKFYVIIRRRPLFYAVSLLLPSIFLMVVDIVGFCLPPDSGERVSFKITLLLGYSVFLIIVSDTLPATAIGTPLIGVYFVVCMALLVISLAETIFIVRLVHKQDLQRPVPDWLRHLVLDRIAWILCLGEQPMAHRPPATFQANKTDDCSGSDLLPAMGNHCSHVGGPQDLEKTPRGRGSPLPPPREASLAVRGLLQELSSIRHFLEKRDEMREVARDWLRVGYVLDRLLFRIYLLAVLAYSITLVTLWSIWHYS
Description: Displacement of [3H]LY278584 from mouse 5HT3 receptor expressed in HEK293 cells. The format is cell-based. The procedure, abridged: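 Mouse 5-HT3A in HEK293 cell homogenate, 20 mM Tris-HCl pH 7.4 with 154 mM NaCl. [3H]LY278584 1 nM final; nonspecific binding with 10 μM ICS205-930; 60 min at 37 °C, then filtration onto PEI-soaked GF/B. Ki by Cheng-Prusoff; mean of three six-point curves in triplicate in one assay; tropisetron standard.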
Background: Displacement assays read how much labelled ligand stays bound in the presence of the test substance.

Data set [4] addresses Neuronal acetylcholine receptor subunit alpha-7 (Rattus norvegicus, UniProt Q05941). In words: Displacement of [125I]BTX from rat alpha7 nicotinic acetylcholine receptor expressed in GH4C1 cells. Format: cell-based, GH4-C1. The procedure, abridged:
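GH4C1 membranes (20 mM HEPES, 118 mM NaCl, 4.5 mM KCl, 2.5 mM CaCl2, 1.2 mM MgSO4, pH 7.5) incubated 2 h at 37 °C with [125I]α-bungarotoxin 0.4 nM final. Nonspecific binding with 1 μM methyllycaconitine; filtration onto PEI-treated GF/B filters. Ki = IC50/(1+[L]/KD); six-point curves in triplicate; geometric mean with 95% CI.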

Data set [5] can be described thus: Selectivity for rat alpha7 nicotinic acetylcholine receptor over mouse 5HT3 receptor.
The target in data set [6] is Neuronal acetylcholine receptor; alpha3/beta4 (Homo sapiens, UniProt P30926+P32297). Description: Displacement of [3H]epibatidine from alpha3beta4 nAChR expressed in IMR32 cells. Format: cell-based, IMR-32. The method in brief: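 Alpha3β4 binding in IMR32 cells with [3H]epibatidine radioligand. Six-point concentration-response curve run in triplicate and averaged.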

Data set [7] deals with T2, 5-hydroxytryptamine receptor 3A (Homo sapiens, UniProt P46098).
T2 sequence (P46098 whole entry): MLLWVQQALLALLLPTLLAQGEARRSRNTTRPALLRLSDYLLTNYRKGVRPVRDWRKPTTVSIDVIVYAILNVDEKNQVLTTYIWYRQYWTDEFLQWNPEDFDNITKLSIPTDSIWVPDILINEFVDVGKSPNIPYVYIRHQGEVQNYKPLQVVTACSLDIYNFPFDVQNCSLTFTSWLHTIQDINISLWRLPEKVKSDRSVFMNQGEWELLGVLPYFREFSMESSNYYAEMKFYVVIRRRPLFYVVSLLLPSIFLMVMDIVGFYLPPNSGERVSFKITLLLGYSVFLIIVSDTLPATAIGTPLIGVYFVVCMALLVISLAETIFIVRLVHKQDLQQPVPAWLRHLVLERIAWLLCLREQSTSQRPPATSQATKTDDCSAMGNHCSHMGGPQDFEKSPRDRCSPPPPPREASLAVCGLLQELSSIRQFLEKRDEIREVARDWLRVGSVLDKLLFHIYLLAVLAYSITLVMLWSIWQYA
Description: […] at human 5HT3 receptor expressed in human skin epithelial cells assessed as stimulation of calcium flux by FLIPR assay. The format is functional, cell-based, Epithelial cell. The procedure, abridged:
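Human 5-HT3A stably in human skin epithelial cells, plated 15 000 cells/well 2 days ahead; loaded 1 h at 37 °C with Fluo-4 (8 μM final), washed into HBSS with 20 mM Tris-HEPES, 1 μM atropine, 4 mM Ca2+, pH 7.4. Compound added 2 min, then 5-HT challenge (250 nM final) 2 min; FLIPR calcium read.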

In data set [8] the target is Voltage-gated inwardly rectifying potassium channel KCNH2 (Homo sapiens, UniProt Q12809).
The test system of a further data set is CHO. Description: Toxicity in CHO cells assessed as induction of DNA fragments by in vitro micronucleus assay. Format: cell-based, Cricetulus griseus. To be noted: chinese hamster.

Sequence of Neuronal acetylcholine receptor subunit alpha-7 (Q05941 whole entry): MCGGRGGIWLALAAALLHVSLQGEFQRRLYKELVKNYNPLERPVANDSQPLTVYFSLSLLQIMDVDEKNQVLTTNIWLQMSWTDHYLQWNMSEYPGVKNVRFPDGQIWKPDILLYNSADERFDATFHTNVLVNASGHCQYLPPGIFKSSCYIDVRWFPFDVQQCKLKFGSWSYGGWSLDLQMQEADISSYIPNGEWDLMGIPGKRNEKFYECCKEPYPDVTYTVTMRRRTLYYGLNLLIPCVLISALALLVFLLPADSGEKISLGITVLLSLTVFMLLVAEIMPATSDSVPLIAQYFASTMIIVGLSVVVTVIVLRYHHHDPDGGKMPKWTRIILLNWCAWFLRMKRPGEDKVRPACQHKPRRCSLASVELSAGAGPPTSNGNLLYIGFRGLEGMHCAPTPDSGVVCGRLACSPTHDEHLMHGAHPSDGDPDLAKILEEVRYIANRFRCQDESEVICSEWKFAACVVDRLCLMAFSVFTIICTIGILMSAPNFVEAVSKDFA
Sequence of Voltage-gated inwardly rectifying potassium channel KCNH2 (Q12809 whole entry, the tested form may be a part): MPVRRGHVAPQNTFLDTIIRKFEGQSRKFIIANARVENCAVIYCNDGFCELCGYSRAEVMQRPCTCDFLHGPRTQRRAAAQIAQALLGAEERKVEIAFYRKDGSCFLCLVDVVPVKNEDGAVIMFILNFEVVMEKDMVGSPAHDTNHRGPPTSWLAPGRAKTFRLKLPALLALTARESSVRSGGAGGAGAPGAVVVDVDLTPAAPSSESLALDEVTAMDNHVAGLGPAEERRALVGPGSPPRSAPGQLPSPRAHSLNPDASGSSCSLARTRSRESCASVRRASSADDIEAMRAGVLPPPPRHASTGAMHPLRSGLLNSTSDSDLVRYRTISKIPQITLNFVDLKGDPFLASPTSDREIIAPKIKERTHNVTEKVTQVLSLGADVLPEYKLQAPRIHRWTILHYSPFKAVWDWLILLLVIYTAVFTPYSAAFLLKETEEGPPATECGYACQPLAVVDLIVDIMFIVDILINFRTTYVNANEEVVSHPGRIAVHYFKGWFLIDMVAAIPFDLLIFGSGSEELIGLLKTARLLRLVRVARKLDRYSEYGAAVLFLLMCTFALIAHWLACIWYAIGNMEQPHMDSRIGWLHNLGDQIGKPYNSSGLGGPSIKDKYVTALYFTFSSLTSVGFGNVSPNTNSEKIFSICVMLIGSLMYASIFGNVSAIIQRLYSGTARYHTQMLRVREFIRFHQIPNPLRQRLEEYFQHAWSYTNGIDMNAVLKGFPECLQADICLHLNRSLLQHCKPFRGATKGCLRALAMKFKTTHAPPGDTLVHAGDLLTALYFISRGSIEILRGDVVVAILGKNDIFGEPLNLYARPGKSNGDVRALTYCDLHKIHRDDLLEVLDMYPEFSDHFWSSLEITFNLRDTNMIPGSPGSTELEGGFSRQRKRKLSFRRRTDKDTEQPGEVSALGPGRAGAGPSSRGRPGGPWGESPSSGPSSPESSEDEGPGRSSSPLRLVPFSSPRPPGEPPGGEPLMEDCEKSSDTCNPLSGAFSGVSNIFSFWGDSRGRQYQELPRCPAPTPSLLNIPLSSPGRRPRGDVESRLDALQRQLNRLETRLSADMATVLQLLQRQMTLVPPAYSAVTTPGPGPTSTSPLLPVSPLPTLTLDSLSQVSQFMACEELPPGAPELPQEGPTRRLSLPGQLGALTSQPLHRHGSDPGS
Sequence of Neuronal acetylcholine receptor; alpha3/beta4 (P30926 whole entry): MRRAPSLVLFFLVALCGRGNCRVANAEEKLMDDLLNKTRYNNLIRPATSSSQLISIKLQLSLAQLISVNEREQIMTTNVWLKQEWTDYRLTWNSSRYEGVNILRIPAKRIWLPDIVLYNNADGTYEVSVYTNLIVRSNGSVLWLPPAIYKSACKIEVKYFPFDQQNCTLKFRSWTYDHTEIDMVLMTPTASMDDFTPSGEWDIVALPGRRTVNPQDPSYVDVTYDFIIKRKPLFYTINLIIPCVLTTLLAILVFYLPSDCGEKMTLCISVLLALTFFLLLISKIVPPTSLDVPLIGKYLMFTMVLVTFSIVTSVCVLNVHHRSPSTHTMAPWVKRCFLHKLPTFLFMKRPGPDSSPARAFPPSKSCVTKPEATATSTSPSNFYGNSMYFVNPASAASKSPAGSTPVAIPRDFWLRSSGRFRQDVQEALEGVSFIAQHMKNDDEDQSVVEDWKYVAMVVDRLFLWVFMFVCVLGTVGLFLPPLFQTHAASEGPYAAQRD
Sequence of Neuronal acetylcholine receptor; alpha3/beta4 (P32297 whole entry): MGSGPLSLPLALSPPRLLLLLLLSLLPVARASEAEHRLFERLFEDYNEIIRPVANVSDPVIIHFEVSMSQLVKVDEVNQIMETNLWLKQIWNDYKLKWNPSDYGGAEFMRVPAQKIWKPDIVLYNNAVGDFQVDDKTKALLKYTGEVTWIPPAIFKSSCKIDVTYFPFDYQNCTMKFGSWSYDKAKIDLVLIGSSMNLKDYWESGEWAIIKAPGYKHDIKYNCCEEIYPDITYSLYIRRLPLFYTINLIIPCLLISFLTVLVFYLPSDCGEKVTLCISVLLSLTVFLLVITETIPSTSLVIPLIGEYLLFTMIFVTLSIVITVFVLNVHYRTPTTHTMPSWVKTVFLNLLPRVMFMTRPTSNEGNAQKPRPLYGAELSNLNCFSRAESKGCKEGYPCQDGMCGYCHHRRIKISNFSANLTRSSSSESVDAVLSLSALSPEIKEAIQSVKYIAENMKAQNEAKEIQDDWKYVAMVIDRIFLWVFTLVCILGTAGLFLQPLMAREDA

For the compound `c1ccc(-c2ccc3oc(N4CCN5CCC4CC5)nc3n2)cc1`, the Efficacy in data set [1] is listed as 71%. Further, the EC50 in [2] came to 320 nM. Further, the Ki is above 3580 nM in [3] and 3.22 nM in data set [4]. Also, the Ratio Ki in [5] turned out to be 3.
The compound `O=c1c(Br)ccc2n1C[C@@H]1CNC[C@H]2C1` registered an IC50 in data set [6] of 15.6 nM.
`Brc1cnc2nc(N3CCN4CCC3CC4)oc2c1`: the IC50 was 779 nM in data set [7] and 2300 nM in [8]. Also, in data set [1], the Efficacy was 64%. Besides, the EC50 in [2] was found to be 240 nM. For the same compound, the Ki in data set [3] amounted to 926 nM; in data set [4] it was 2.08 nM. Further, the Activity entry with CHO is “Toxic”.
As for `Cc1nc2nc(N3CCN4CCC3CC4)oc2cc1Cl`, the IC50 amounted to 70 nM in [7] and 16200 nM in data set [8]. Moreover, the Efficacy in data set [1] was found to be 58%. In addition, the EC50 in data set [2] came out at 160 nM. Moreover, the Ki in data set [3] was found to be 244 nM; in [4], 3.19 nM. For the same compound, the Activity result with CHO is “Non-toxic”.
